Measured values reported in ChEMBL document CHEMBL5058577, “EUbOPEN Chemogenomics Library 2 (Multiplex)” (2022).

Tested on: HEK-293T
Assay: Multiplex assay against HEK293T
Type: toxicity, cell-based
Settings: human
Outline: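 At seeding, live cells were stained with Hoechst33342, BioTracker Green Microtubule Cytoskeleton Dye, MitoTracker Red and Annexin V Alexa Fluor 680. After compound addition they were imaged on a CQ1 microscope at 37°C and 5% CO2, and CellPathfinder machine-learning gating sorted them into Hoechst high-intensity objects or normal cells, with normal cells further split into healthy, pyknosed or fragmented nuclei and pyknosed cells into mitotic or apoptotic. Tubulin, mitochondrial-mass and membrane-permeability phenotypes are given as per cents of cells with healthy nuclei.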

[1] = 12 h, 1 µM, compound concentration 1 uM, replicate 1
[2] = 12 h, 1 µM, compound concentration 1 uM, replicate 2
[3] = 12 h, 10 µM, compound concentration 10 uM, replicate 1
[4] = 12 h, 10 µM, compound concentration 10 uM, replicate 2
[5] = 24 h, 1 µM, compound concentration 1 uM, replicate 1
[6] = 24 h, 1 µM, compound concentration 1 uM, replicate 2
[7] = 24 h, 10 µM, compound concentration 10 uM, replicate 1
[8] = 24 h, 10 µM, compound concentration 10 uM, replicate 2
[9] = 48 h, 1 µM, compound concentration 1 uM, replicate 1
[10] = 48 h, 1 µM, compound concentration 1 uM, replicate 2
[11] = 48 h, 10 µM, compound concentration 10 uM, replicate 1
[12] = 48 h, 10 µM, compound concentration 10 uM, replicate 2

## O=S(=O)(c1ccccc1)c1cnc2c(N3CCNCC3)cccc2c1 [INTEPIRDINE]
[1]
  Population Apoptotic (%): 40%
  Population Fragmented Nuclei (%): 7%
  Population Healthy Nuclei (%): 80%
  Population Hoechst High Intensity Objects (%): 7%
  Population Membrane Permeable-Phenotype (%): 0%
  Population Mitochondria Different-Phenotype (%): 54%
  Population Mitotic Cells (%): 60%
  Population Normal (%): 92%
  Population Pyknosed Nuclei (%): 12%
  Population Tubulin-Different-Phenotype (%): 43%
  Total Cell Count: 403
[2]
  Population Apoptotic (%): 50%
  Population Healthy Nuclei (%): 74%
  Population Hoechst High Intensity Objects (%): 10%
  Population Mitochondria Different-Phenotype (%): 69%
  Population Mitotic Cells (%): 50%
  Population Normal (%): 89%
  Population Pyknosed Nuclei (%): 17%
  Population Tubulin-Different-Phenotype (%): 23%
  Total Cell Count: 336
[3]
  Population Apoptotic (%): 51%
  Population Fragmented Nuclei (%): 8%
  Population Healthy Nuclei (%): 72%
  Population Hoechst High Intensity Objects (%): 10%
  Population Membrane Permeable-Phenotype (%): 0%
  Population Mitochondria Different-Phenotype (%): 70%
  Population Mitotic Cells (%): 48%
  Population Normal (%): 89%
  Population Pyknosed Nuclei (%): 18%
  Population Tubulin-Different-Phenotype (%): 58%
  Total Cell Count: 326
[4]
  Population Apoptotic (%): 46%
  Population Fragmented Nuclei (%): 4%
  Population Healthy Nuclei (%): 79%
  Population Hoechst High Intensity Objects (%): 7%
  Population Mitochondria Different-Phenotype (%): 76%
  Population Mitotic Cells (%): 53%
  Population Normal (%): 92%
  Population Pyknosed Nuclei (%): 15%
  Population Tubulin-Different-Phenotype (%): 50%
  Total Cell Count: 349
[5]
  Population Apoptotic (%): 28%
  Population Fragmented Nuclei (%): 6%
  Population Healthy Nuclei (%): 80%
  Population Hoechst High Intensity Objects (%): 5%
  Population Membrane Permeable-Phenotype (%): 0%
  Population Mitochondria Different-Phenotype (%): 35%
  Population Mitotic Cells (%): 71%
  Population Normal (%): 94%
  Population Pyknosed Nuclei (%): 12%
  Population Tubulin-Different-Phenotype (%): 26%
  Total Cell Count: 530
[6]
  Population Apoptotic (%): 58%
  Population Fragmented Nuclei (%): 7%
  Population Healthy Nuclei (%): 85%
  Population Mitochondria Different-Phenotype (%): 43%
  Population Mitotic Cells (%): 41%
  Population Pyknosed Nuclei (%): 7%
  Population Tubulin-Different-Phenotype (%): 14%
  Total Cell Count: 416
[7]
  Population Apoptotic (%): 52%
  Population Fragmented Nuclei (%): 11%
  Population Healthy Nuclei (%): 75%
  Population Hoechst High Intensity Objects (%): 6%
  Population Membrane Permeable-Phenotype (%): 0%
  Population Mitochondria Different-Phenotype (%): 50%
  Population Mitotic Cells (%): 47%
  Population Normal (%): 93%
  Population Pyknosed Nuclei (%): 12%
  Population Tubulin-Different-Phenotype (%): 33%
  Total Cell Count: 439
[8]
  Population Apoptotic (%): 51%
  Population Fragmented Nuclei (%): 9%
  Population Healthy Nuclei (%): 82%
  Population Hoechst High Intensity Objects (%): 4%
  Population Mitochondria Different-Phenotype (%): 61%
  Population Mitotic Cells (%): 48%
  Population Normal (%): 95%
  Population Pyknosed Nuclei (%): 8%
  Population Tubulin-Different-Phenotype (%): 42%
  Total Cell Count: 458
[9]
  Population Apoptotic (%): 17%
  Population Fragmented Nuclei (%): 12%
  Population Healthy Nuclei (%): 80%
  Population Hoechst High Intensity Objects (%): 4%
  Population Membrane Permeable-Phenotype (%): 1%
  Population Mitochondria Different-Phenotype (%): 25%
  Population Mitotic Cells (%): 82%
  Population Normal (%): 95%
  Population Pyknosed Nuclei (%): 7%
  Population Tubulin-Different-Phenotype (%): 16%
  Total Cell Count: 866
[10]
  Population Apoptotic (%): 25%
  Population Fragmented Nuclei (%): 13%
  Population Healthy Nuclei (%): 79%
  Population Hoechst High Intensity Objects (%): 3%
  Population Membrane Permeable-Phenotype (%): 0%
  Population Mitochondria Different-Phenotype (%): 26%
  Population Mitotic Cells (%): 75%
  Population Normal (%): 96%
  Population Pyknosed Nuclei (%): 6%
  Population Tubulin-Different-Phenotype (%): 12%
  Total Cell Count: 641
[11]
  Population Apoptotic (%): 40%
  Population Fragmented Nuclei (%): 14%
  Population Healthy Nuclei (%): 75%
  Population Hoechst High Intensity Objects (%): 4%
  Population Membrane Permeable-Phenotype (%): 0%
  Population Mitochondria Different-Phenotype (%): 45%
  Population Mitotic Cells (%): 59%
  Population Normal (%): 95%
  Population Pyknosed Nuclei (%): 10%
  Population Tubulin-Different-Phenotype (%): 30%
  Total Cell Count: 606
[12]
  Population Apoptotic (%): 18%
  Population Fragmented Nuclei (%): 11%
  Population Healthy Nuclei (%): 82%
  Population Mitochondria Different-Phenotype (%): 38%
  Population Mitotic Cells (%): 81%
  Population Pyknosed Nuclei (%): 5%
  Population Tubulin-Different-Phenotype (%): 27%
  Total Cell Count: 673

## c1cc(OCCCN2CCCCC2)ccc1CN1CCCCC1 [JNJ-5207852]
[1]
  Population Apoptotic (%): 36%
  Population Fragmented Nuclei (%): 6%
  Population Healthy Nuclei (%): 84%
  Population Hoechst High Intensity Objects (%): 5%
  Population Membrane Permeable-Phenotype (%): 0%
  Population Mitochondria Different-Phenotype (%): 36%
  Population Mitotic Cells (%): 63%
  Population Normal (%): 94%
  Population Pyknosed Nuclei (%): 8%
  Population Tubulin-Different-Phenotype (%): 21%
  Total Cell Count: 577
[2]
  Population Apoptotic (%): 47%
  Population Fragmented Nuclei (%): 10%
  Population Healthy Nuclei (%): 75%
  Population Mitochondria Different-Phenotype (%): 53%
  Population Mitotic Cells (%): 52%
  Population Pyknosed Nuclei (%): 13%
  Population Tubulin-Different-Phenotype (%): 17%
  Total Cell Count: 310
[3]
  Population Apoptotic (%): 40%
  Population Fragmented Nuclei (%): 7%
  Population Healthy Nuclei (%): 75%
  Population Hoechst High Intensity Objects (%): 7%
  Population Membrane Permeable-Phenotype (%): 0%
  Population Mitochondria Different-Phenotype (%): 63%
  Population Mitotic Cells (%): 59%
  Population Normal (%): 92%
  Population Pyknosed Nuclei (%): 17%
  Population Tubulin-Different-Phenotype (%): 52%
  Total Cell Count: 328
[4]
  Population Apoptotic (%): 66%
  Population Healthy Nuclei (%): 67%
  Population Hoechst High Intensity Objects (%): 11%
  Population Membrane Permeable-Phenotype (%): 1%
  Population Mitochondria Different-Phenotype (%): 69%
  Population Mitotic Cells (%): 33%
  Population Normal (%): 88%
  Population Pyknosed Nuclei (%): 24%
  Population Tubulin-Different-Phenotype (%): 41%
  Total Cell Count: 259
[5]
  Population Apoptotic (%): 25%
  Population Fragmented Nuclei (%): 6%
  Population Healthy Nuclei (%): 82%
  Population Hoechst High Intensity Objects (%): 5%
  Population Membrane Permeable-Phenotype (%): 1%
  Population Mitochondria Different-Phenotype (%): 20%
  Population Mitotic Cells (%): 74%
  Population Normal (%): 94%
  Population Pyknosed Nuclei (%): 11%
  Population Tubulin-Different-Phenotype (%): 15%
  Total Cell Count: 710
[6]
  Population Apoptotic (%): 41%
  Population Fragmented Nuclei (%): 11%
  Population Healthy Nuclei (%): 79%
  Population Hoechst High Intensity Objects (%): 3%
  Population Membrane Permeable-Phenotype (%): 0%
  Population Mitochondria Different-Phenotype (%): 30%
  Population Mitotic Cells (%): 58%
  Population Normal (%): 96%
  Population Pyknosed Nuclei (%): 9%
  Population Tubulin-Different-Phenotype (%): 12%
  Total Cell Count: 447
[7]
  Population Apoptotic (%): 47%
  Population Fragmented Nuclei (%): 9%
  Population Healthy Nuclei (%): 77%
  Population Hoechst High Intensity Objects (%): 6%
  Population Membrane Permeable-Phenotype (%): 1%
  Population Mitochondria Different-Phenotype (%): 47%
  Population Mitotic Cells (%): 52%
  Population Normal (%): 93%
  Population Pyknosed Nuclei (%): 13%
  Population Tubulin-Different-Phenotype (%): 44%
  Total Cell Count: 414
[8]
  Population Apoptotic (%): 65%
  Population Fragmented Nuclei (%): 8%
  Population Healthy Nuclei (%): 79%
  Population Hoechst High Intensity Objects (%): 5%
  Population Membrane Permeable-Phenotype (%): 2%
  Population Mitochondria Different-Phenotype (%): 50%
  Population Mitotic Cells (%): 34%
  Population Normal (%): 94%
  Population Pyknosed Nuclei (%): 11%
  Population Tubulin-Different-Phenotype (%): 35%
  Total Cell Count: 322
[9]
  Population Apoptotic (%): 17%
  Population Fragmented Nuclei (%): 14%
  Population Healthy Nuclei (%): 80%
  Population Hoechst High Intensity Objects (%): 2%
  Population Membrane Permeable-Phenotype (%): 1%
  Population Mitochondria Different-Phenotype (%): 12%
  Population Mitotic Cells (%): 82%
  Population Normal (%): 97%
  Population Pyknosed Nuclei (%): 5%
  Population Tubulin-Different-Phenotype (%): 11%
  Total Cell Count: 1128
[10]
  Population Apoptotic (%): 23%
  Population Fragmented Nuclei (%): 11%
  Population Healthy Nuclei (%): 83%
  Population Hoechst High Intensity Objects (%): 1%
  Population Mitochondria Different-Phenotype (%): 17%
  Population Mitotic Cells (%): 76%
  Population Normal (%): 98%
  Population Pyknosed Nuclei (%): 4%
  Population Tubulin-Different-Phenotype (%): 9%
  Total Cell Count: 746
[11]
  Population Apoptotic (%): 34%
  Population Fragmented Nuclei (%): 13%
  Population Healthy Nuclei (%): 77%
  Population Hoechst High Intensity Objects (%): 8%
  Population Membrane Permeable-Phenotype (%): 1%
  Population Mitochondria Different-Phenotype (%): 29%
  Population Mitotic Cells (%): 65%
  Population Normal (%): 91%
  Population Pyknosed Nuclei (%): 8%
  Population Tubulin-Different-Phenotype (%): 28%
  Total Cell Count: 619
[12]
  Population Apoptotic (%): 52%
  Population Healthy Nuclei (%): 75%
  Population Hoechst High Intensity Objects (%): 9%
  Population Mitochondria Different-Phenotype (%): 38%
  Population Mitotic Cells (%): 47%
  Population Normal (%): 90%
  Population Pyknosed Nuclei (%): 10%
  Population Tubulin-Different-Phenotype (%): 30%
  Total Cell Count: 424
